# In ChEMBL document CHEMBL3580596, “Discovery of Multitarget Antivirals Acting on Both the Dengue Virus NS5-NS3 Interaction and the Host Src/Fyn Kinases” (J Med Chem, 2015):
# Active and inactive are the calls of the source. The rule behind the calls is not given here.
# Key:
# [1] = target: Tyrosine-protein kinase Fyn (Homo sapiens) (UniProt P06241); test: Inhibition of human his-tagged full length Fyn active enzyme using KVEKIGEGTYGVVYK substrate by scintillation counting analysis
# dengue virus type 2 [2] = test: Antiviral activity against DENV serotype 2 strain New Guinea V infected in African green monkey Vero B cells assessed as inhibition of virus-induced cytopathogenic effect after 7 days; assay type: functional, organism-based
# Outline: (§1)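 Vero-B cells, 7×10^3/well, adhered overnight, then given 1:2 serial dilutions (start 100 μg/mL) plus 100 CCID50 DENV-2 NGC (virus grown in C6/36 cells) in MEM with 2% FBS. After 7 days, fixed with ethanol and stained with 1% methylene blue. EC50 for 50% inhibition of virus-induced CPE comes from microscopic scoring of each well.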
# [3] = target: Proto-oncogene tyrosine-protein kinase Src (Homo sapiens) (UniProt P12931); test: Inhibition of human his-tagged full length Src active enzyme using KVEKIGEGTYGVVYK substrate by scintillation counting analysis
# Chain of Proto-oncogene tyrosine-protein kinase Src (Homo sapiens) (P12931 2-536 limits assumed): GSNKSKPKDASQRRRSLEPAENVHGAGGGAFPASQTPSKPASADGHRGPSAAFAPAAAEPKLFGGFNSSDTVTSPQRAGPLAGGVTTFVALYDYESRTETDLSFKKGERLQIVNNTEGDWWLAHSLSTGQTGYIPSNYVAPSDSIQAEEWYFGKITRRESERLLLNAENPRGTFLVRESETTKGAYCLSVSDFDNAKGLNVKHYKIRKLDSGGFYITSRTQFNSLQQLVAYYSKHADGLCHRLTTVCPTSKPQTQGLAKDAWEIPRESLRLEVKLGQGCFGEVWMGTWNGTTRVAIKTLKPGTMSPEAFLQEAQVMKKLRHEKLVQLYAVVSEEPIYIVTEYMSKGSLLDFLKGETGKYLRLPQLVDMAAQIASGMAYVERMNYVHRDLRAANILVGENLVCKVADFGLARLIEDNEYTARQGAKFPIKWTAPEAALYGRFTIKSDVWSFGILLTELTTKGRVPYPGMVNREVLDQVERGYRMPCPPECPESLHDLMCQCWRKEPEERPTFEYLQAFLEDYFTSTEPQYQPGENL
# [4] = Cytotoxicity against african green monkey Vero B cells; assay type: cell-based; conditions: chlorocebus sabaeus
# Outline: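 Uninfected Vero-B cells treated with compound dilutions; CC50 taken as concentration giving 50% reduction of metabolic activity or cell growth. Read-out by MTS/PMS (yield-assay series) or by 7-day methylene blue staining with microscopic scoring (CPE series, 1:2 dilutions from 100 μg/mL).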
# dengue virus type 2 [5] = test: Inhibition of DENV2 His- and FLAG-tagged NS3 and NS5 protein interaction at 500 uM after 1 hr by alphascreen assay
# [6] = Selectivity index, ratio of CC50 for African green monkey Vero B cells to EC50 for DENV serotype 2 strain New Guinea V
# dengue virus type 2 [7] = test: Antiviral activity against DENV serotype 2 strain New Guinea V infected in African green monkey Vero B cells assessed as RNA replication after 4 days by RT-qPCR analysis; assay type: functional, organism-based
# Outline: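 Vero-B cells (5×10^4/well) infected 2 h with DENV-2 NGC (100 CCID50), washed 3×, then cultured 4 days with 5-fold serial compound dilutions (50 – 0.08 μg/mL) in MEM with 2% FBS. Viral RNA in supernatant quantified by RT-qPCR; EC50 (50% inhibition of viral RNA replication) by logarithmic interpolation.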
# [8] = target: Proto-oncogene tyrosine-protein kinase Src (Homo sapiens) (UniProt P12931); test: Inhibition of human his-tagged full length Src active enzyme using KVEKIGEGTYGVVYK substrate at 100 uM by scintillation counting analysis
# dengue virus type 2 [9] = test: Antiviral activity against DENV serotype 2 strain New Guinea V infected in African green monkey Vero B cells assessed as inhibition of virus replication after 4 days by qRT-PCR analysis; assay type: functional, organism-based; conditions: 96 h
# Outline: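 Vero-B cells, 5×10^4/well, infected one day after seeding with 100 CCID50 DENV-2 NGC for 2 h, then washed 3 times. Cultured 4 days with 5-fold compound dilutions (50–0.08 μg/mL) in medium with 2% FBS. Supernatant viral RNA measured by RT-qPCR; EC50 (50% inhibition of RNA replication) found by logarithmic interpolation.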
# dengue virus type 2 [10] = test: Ratio of ribavirin EC50 to compound EC50 for DENV serotype 2 strain New Guinea V infected in African green monkey Vero B cells assessed as inhibition of virus-induced cytopathogenic effect after 7 days; assay type: functional
# dengue virus type 2 [11] = test: Inhibition of DENV2 His- and FLAG-tagged NS3 and NS5 protein interaction at 50 uM after 1 hr by alphascreen assay
# Outline: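 Wheat-germ cell-free expressed HF-NS3 (or HF-DHFR as negative control) and GST-tagged biotinylated NS5, 25 nM each, incubated 1 h at room temperature with compound (0.5% DMSO) in Tris pH 7.5/NaCl/MgCl2/DTT/BSA/Tween-20 buffer. Then anti-FLAG IgG, protein A acceptor and streptavidin donor beads added for 1 h; luminescence expressed as % of DMSO control, n=2.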
# Dengue virus = test: Antiviral activity against DENV by CPE-reduction assay; assay type: functional, organism-based; outline: as §1
# [12] = target: Tyrosine-protein kinase Fyn (Homo sapiens) (UniProt P06241); test: Inhibition of human his-tagged full length Fyn active enzyme using KVEKIGEGTYGVVYK substrate at 100 uM by scintillation counting analysis
# [13] = Dengue virus, New Guinea V, Vero, 168 h, read-out: EC50
# Chain of Tyrosine-protein kinase Fyn (Homo sapiens) (P06241 2-537 limits assumed): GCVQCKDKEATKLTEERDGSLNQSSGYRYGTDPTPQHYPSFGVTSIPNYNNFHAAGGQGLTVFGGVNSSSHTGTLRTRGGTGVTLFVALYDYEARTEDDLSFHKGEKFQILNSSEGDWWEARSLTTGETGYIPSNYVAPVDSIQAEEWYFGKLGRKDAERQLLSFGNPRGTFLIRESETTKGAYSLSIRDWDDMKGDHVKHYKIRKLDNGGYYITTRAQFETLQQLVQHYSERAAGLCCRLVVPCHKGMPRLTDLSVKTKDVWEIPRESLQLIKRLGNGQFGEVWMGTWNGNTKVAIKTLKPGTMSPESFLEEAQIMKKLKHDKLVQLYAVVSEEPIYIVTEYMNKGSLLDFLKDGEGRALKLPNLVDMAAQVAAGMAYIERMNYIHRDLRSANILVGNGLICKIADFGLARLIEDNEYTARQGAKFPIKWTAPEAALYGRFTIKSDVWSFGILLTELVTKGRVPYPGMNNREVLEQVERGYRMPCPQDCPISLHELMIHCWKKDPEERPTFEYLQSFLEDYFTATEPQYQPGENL
Structure (SMILES),ID50 [1] [µM],EC50 (dengue virus type 2 [2]; vero),ID50 [3] [µM],CC50 [4] [µM],inhibition (dengue virus type 2 [5]),Ratio CC50/EC50 [6],EC50 (dengue virus type 2 [9]) [µM],also measured
NS(=O)(=O)c1ccc(Nc2nc(N3CCOCC3)nc3[nH]cnc23)cc1,0.5,Not Active,0.9,373,Active,–,–,–
CNc1nc(Nc2cccc(O)c2)c2nc[nH]c2n1,3.6,–,–,168,Active,32,5.3,inhibition (dengue virus type 2 [7]): Dose-dependent effect; ID50 [8]: 4.9 µM; Ratio EC50 (dengue virus type 2 [10]): 10; inhibition (dengue virus type 2 [11]): 33%
Cc1nc(Nc2ncc(C(=O)Nc3c(C)cccc3Cl)s2)cc(N2CCN(CCO)CC2)n1 [DASATINIB],–,–,–,–,–,–,–,EC50 (Dengue virus): 1 µM
CC(=O)c1ccc(Nc2nc(NCCC(C)C)nc3[nH]cnc23)cc1,–,–,–,85,Active,1,59,–
COc1ccc(Cn2c(C)cc(OCc3cccc(F)c3)cc2=O)cc1,–,–,–,< 6.4,–,–,–,EC50 (dengue virus type 2 [2]; [13]): < 6.4 µM; inhibition [8]: inactive; inhibition [12]: inactive
Cc1cc(OCc2ccc(F)cc2F)cc(=O)n1Cc1cn(Cc2cccc(Br)c2)nn1,–,Not Active,–,36,–,–,–,–
COc1ccc2c(Nc3ccc(Cl)cc3Cl)c(C#N)cnc2c1,2,Not Active,0.2,19,–,–,–,–
CNc1nc(Nc2ccc(C(C)=O)cc2)c2nc[nH]c2n1,–,–,–,> 177,Active,>4,42,–
COc1cc2ncc(C#N)c(Nc3ccc(Cl)cc3Cl)c2cc1OC,0.22,–,0.03,< 5.7,–,–,–,EC50 (dengue virus type 2 [2]; [13]): < 5.7 µM
NS(=O)(=O)c1ccc(Nc2nc(N3CCN(CCO)CC3)nc3[nH]cnc23)cc1,4.8,Not Active,7.4,–,Active,–,–,–
CC(=O)c1ccc(Nc2nc(NCCO)nc3[nH]cnc23)cc1,–,–,–,160,Active,2,72,–
NC(=O)c1ncn([C@@H]2O[C@H](CO)[C@@H](O)[C@H]2O)n1 [RIBAVIRIN],–,–,–,409,–,>10,42,–
Cc1cc(OCc2ccc(F)cc2F)cc(=O)n1Cc1cn(Cc2cccc(C(F)(F)F)c2)nn1,–,Not Active,–,40,–,–,–,inhibition [8]: inactive; inhibition [12]: inactive
CN1CCN(CCOc2cc(OC3CCOCC3)c3c(Nc4c(Cl)ccc5c4OCO5)ncnc3c2)CC1 [SARACATINIB],–,–,–,–,–,–,–,EC50 (Dengue virus): 6 µM
CC(C)CCNc1nc(Nc2cccc(O)c2)c2nc[nH]c2n1,1.7,–,1.7,151,Active,8,20,–
OCCN1CCN(c2nc(Nc3ccccc3)c3nc[nH]c3n2)CC1,4.2,Not Active,4.2,474,Active,–,–,–
COc1ccc2c(Nc3ccc(N4CCN(C)CC4)cc3)c(C#N)cnc2c1,–,Not Active,–,7.9,–,–,–,inhibition [8]: inactive; inhibition [12]: inactive
NS(=O)(=O)c1ccc(Nc2nc(N3CCN(CCO)CC3)nc3nc[nH]c23)cc1,–,–,–,437,–,–,–,–
Oc1cccc(Nc2nc(NCc3ccccc3)nc3[nH]cnc23)c1,4.1,–,3.7,> 150,Active,>2,69,–
